From ChEMBL document CHEMBL5058577, “EUbOPEN Chemogenomics Library 2 (Multiplex)” (2022)

Test system: HEK-293T
Assay: Multiplex assay against HEK293T
Format: toxicity, cell-based
Conditions: human
Method in brief: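 Phenotypes for tubulin, mitochondrial mass and membrane permeability are expressed as per cents of healthy-nucleus cells. Cells were stained live at seeding with Hoechst33342, BioTracker Green Microtubule Cytoskeleton Dye, MitoTracker Red and Annexin V Alexa Fluor 680, then imaged after compound addition on a CQ1 microscope at 37°C and 5% CO2. Machine-learning gating in CellPathfinder separated Hoechst high-intensity objects from normal cells, divided normal cells by nuclear state (healthy, pyknosed, fragmented) and divided pyknosed cells into mitotic or apoptotic.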

[1] = 12 h, 1 µM, compound concentration 1 uM, replicate 1
[2] = 12 h, 1 µM, compound concentration 1 uM, replicate 2
[3] = 12 h, 10 µM, compound concentration 10 uM, replicate 1
[4] = 12 h, 10 µM, compound concentration 10 uM, replicate 2
[5] = 24 h, 1 µM, compound concentration 1 uM, replicate 1
[6] = 24 h, 1 µM, compound concentration 1 uM, replicate 2
[7] = 24 h, 10 µM, compound concentration 10 uM, replicate 1
[8] = 24 h, 10 µM, compound concentration 10 uM, replicate 2
[9] = 48 h, 1 µM, compound concentration 1 uM, replicate 1
[10] = 48 h, 1 µM, compound concentration 1 uM, replicate 2
[11] = 48 h, 10 µM, compound concentration 10 uM, replicate 1
[12] = 48 h, 10 µM, compound concentration 10 uM, replicate 2

CN[C@@H](C)C(=O)N[C@H](C(=O)N1CCC[C@H]1C(=O)Nc1snnc1-c1ccccc1)C1CCCCC1 [GDC-0152]
Population Apoptotic (%) [1]: 31% | Population Fragmented Nuclei (%) [1]: 5% | Population Healthy Nuclei (%) [1]: 78% | Population Hoechst High Intensity Objects (%) [1]: 5% | Population Membrane Permeable-Phenotype (%) [1]: 0% | Population Mitochondria Different-Phenotype (%) [1]: 41% | Population Mitotic Cells (%) [1]: 68% | Population Normal (%) [1]: 94% | Population Pyknosed Nuclei (%) [1]: 15% | Population Tubulin-Different-Phenotype (%) [1]: 35% | Total Cell Count [1]: 444 | Population Apoptotic (%) [2]: 60% | Population Healthy Nuclei (%) [2]: 79% | Population Hoechst High Intensity Objects (%) [2]: 7% | Population Mitochondria Different-Phenotype (%) [2]: 62% | Population Mitotic Cells (%) [2]: 39% | Population Normal (%) [2]: 92% | Population Pyknosed Nuclei (%) [2]: 14% | Population Tubulin-Different-Phenotype (%) [2]: 26% | Total Cell Count [2]: 314 | Population Apoptotic (%) [3]: 50% | Population Fragmented Nuclei (%) [3]: 6% | Population Healthy Nuclei (%) [3]: 73% | Population Hoechst High Intensity Objects (%) [3]: 13% | Population Membrane Permeable-Phenotype (%) [3]: 0% | Population Mitochondria Different-Phenotype (%) [3]: 78% | Population Mitotic Cells (%) [3]: 49% | Population Normal (%) [3]: 86% | Population Pyknosed Nuclei (%) [3]: 20% | Population Tubulin-Different-Phenotype (%) [3]: 78% | Total Cell Count [3]: 362 | Population Apoptotic (%) [4]: 72% | Population Fragmented Nuclei (%) [4]: 7% | Population Hoechst High Intensity Objects (%) [4]: 20% | Population Mitochondria Different-Phenotype (%) [4]: 89% | Population Mitotic Cells (%) [4]: 28% | Population Normal (%) [4]: 80% | Population Pyknosed Nuclei (%) [4]: 18% | Population Tubulin-Different-Phenotype (%) [4]: 72% | Total Cell Count [4]: 330 | Population Apoptotic (%) [5]: 30% | Population Fragmented Nuclei (%) [5]: 8% | Population Healthy Nuclei (%) [5]: 80% | Population Hoechst High Intensity Objects (%) [5]: 4% | Population Membrane Permeable-Phenotype (%) [5]: 1% | Population Mitochondria Different-Phenotype (%) [5]: 28% | Population Mitotic Cells (%) [5]: 69% | Population Normal (%) [5]: 95% | Population Pyknosed Nuclei (%) [5]: 10% | Population Tubulin-Different-Phenotype (%) [5]: 23% | Total Cell Count [5]: 601 | Population Apoptotic (%) [6]: 38% | Population Fragmented Nuclei (%) [6]: 5% | Population Healthy Nuclei (%) [6]: 82% | Population Hoechst High Intensity Objects (%) [6]: 6% | Population Membrane Permeable-Phenotype (%) [6]: 0% | Population Mitochondria Different-Phenotype (%) [6]: 53% | Population Mitotic Cells (%) [6]: 61% | Population Normal (%) [6]: 93% | Population Pyknosed Nuclei (%) [6]: 12% | Population Tubulin-Different-Phenotype (%) [6]: 22% | Total Cell Count [6]: 387 | Population Apoptotic (%) [7]: 45% | Population Fragmented Nuclei (%) [7]: 10% | Population Healthy Nuclei (%) [7]: 71% | Population Hoechst High Intensity Objects (%) [7]: 7% | Population Membrane Permeable-Phenotype (%) [7]: 0% | Population Mitochondria Different-Phenotype (%) [7]: 74% | Population Mitotic Cells (%) [7]: 54% | Population Normal (%) [7]: 92% | Population Pyknosed Nuclei (%) [7]: 17% | Population Tubulin-Different-Phenotype (%) [7]: 69% | Total Cell Count [7]: 454 | Population Apoptotic (%) [8]: 60% | Population Fragmented Nuclei (%) [8]: 12% | Population Healthy Nuclei (%) [8]: 68% | Population Hoechst High Intensity Objects (%) [8]: 21% | Population Mitochondria Different-Phenotype (%) [8]: 80% | Population Mitotic Cells (%) [8]: 40% | Population Normal (%) [8]: 78% | Population Pyknosed Nuclei (%) [8]: 19% | Population Tubulin-Different-Phenotype (%) [8]: 58% | Total Cell Count [8]: 400 | Population Apoptotic (%) [9]: 31% | Population Fragmented Nuclei (%) [9]: 12% | Population Healthy Nuclei (%) [9]: 78% | Population Hoechst High Intensity Objects (%) [9]: 4% | Population Membrane Permeable-Phenotype (%) [9]: 1% | Population Mitochondria Different-Phenotype (%) [9]: 22% | Population Mitotic Cells (%) [9]: 68% | Population Normal (%) [9]: 95% | Population Pyknosed Nuclei (%) [9]: 9% | Population Tubulin-Different-Phenotype (%) [9]: 16% | Total Cell Count [9]: 928 | Population Apoptotic (%) [10]: 40% | Population Fragmented Nuclei (%) [10]: 10% | Population Healthy Nuclei (%) [10]: 82% | Population Hoechst High Intensity Objects (%) [10]: 3% | Population Mitochondria Different-Phenotype (%) [10]: 29% | Population Mitotic Cells (%) [10]: 60% | Population Normal (%) [10]: 96% | Population Pyknosed Nuclei (%) [10]: 6% | Total Cell Count [10]: 603 | Population Apoptotic (%) [11]: 47% | Population Fragmented Nuclei (%) [11]: 12% | Population Healthy Nuclei (%) [11]: 73% | Population Hoechst High Intensity Objects (%) [11]: 16% | Population Membrane Permeable-Phenotype (%) [11]: 0% | Population Mitochondria Different-Phenotype (%) [11]: 74% | Population Mitotic Cells (%) [11]: 52% | Population Normal (%) [11]: 83% | Population Pyknosed Nuclei (%) [11]: 13% | Population Tubulin-Different-Phenotype (%) [11]: 55% | Total Cell Count [11]: 538 | Population Apoptotic (%) [12]: 60% | Population Healthy Nuclei (%) [12]: 70% | Population Hoechst High Intensity Objects (%) [12]: 21% | Population Mitochondria Different-Phenotype (%) [12]: 76% | Population Mitotic Cells (%) [12]: 39% | Population Normal (%) [12]: 78% | Population Pyknosed Nuclei (%) [12]: 17% | Population Tubulin-Different-Phenotype (%) [12]: 52% | Total Cell Count [12]: 417
